This is an account of results in ChEMBL document CHEMBL1129731, “The chemistry of pseudomonic acid. 17. Dual-action C-1 oxazole derivatives of pseudomonic acid having an extended spectrum of antibacterial activity” (J Med Chem, 1996).

pIC50: −log10 of the molar value. ≈ marks a conversion by molar mass, not a printed value. Some results are limits rather than exact numbers.

Series [1] has as its system Mus musculus. Kind of series: Total […] dose against Staphylococcus aureus after po administration (1+5 hr post infection) to mouse. The following applies: in vivo. The format is organism-based. The essentials: (§1)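 CD1 male mice, groups of five, infected ip with S. aureus Smith, 1.3 × 10^10 cfu (po groups) or 5 × 10^9 cfu (sc groups); dosed po or sc at 1 + 5 h postinfection, 0.2 mL/mouse. CD50 = total dose protecting 50% of mice from death, scored day 2 postinfection.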

The subject of series [2] is Mus musculus. The series can be described thus: Total […] dose against Staphylococcus aureus after sc administration (1+5 hr post infection) to mouse. The format is organism-based. The settings on record: in vivo. The essentials:
as §1

For series [3], the system named is Staphylococcus aureus. Kind of series: Minimal inhibitory concentration against Staphylococcus aureus Smith. It is filed as functional. The essentials:
(§2)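 Broth microdilution in Mueller–Hinton broth; overnight broth cultures added to final 5 × 10^5 cfu/mL; incubated 37 °C, 18 h. MIC (µg/mL) taken as lowest concentration inhibiting growth.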

The subject of another series is Bacteroides fragilis. The series can be described thus: compound was tested for antibacterial activity against Bacteroides fragilis NCTC 10581. The format is functional.
The next series has as its system Streptococcus pneumoniae. Kind of series: compound was tested for antibacterial activity against Strep. pneumoniae 1761. It is filed as functional. The essentials: (§3)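 Broth microdilution in Mueller–Hinton broth supplemented (final) with 5% heat-inactivated horse serum, 0.02 mg/mL hematin and 0.08 mg/mL NAD; inoculum 5 × 10^5 cfu/mL from overnight broth cultures; 37 °C for 18 h; MIC (µg/mL) read as lowest concentration inhibiting growth.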

The test system of series [4] is Staphylococcus epidermidis. The series can be described thus: compound was tested for antibacterial activity aagainst Staphylococcus epidermidis PHLN 20. It is filed as functional. The essentials:
as §2

The subject of series [5] is Isoleucine--tRNA ligase (Staphylococcus aureus). The series can be described thus: Inhibitory activity against isoleucyl-tRNA synthetase (IRS) of Staphylococcus aureus NCTC 6571.
A further series relates to Escherichia coli. Kind of series: compound was tested for antibacterial activity against Escherichia coli DC2. The format is functional. The essentials: as §2
In the next series the test system is Pseudomonas aeruginosa. Kind of series: compound was tested for antibacterial activity against Pseudomonas aeruginosa K799 wt. The format is functional. The essentials: as §2
In the next series the test system is Moraxella catarrhalis. Kind of series: compound was tested for antibacterial activity against Moraxella catarrhalis 1502. The format is functional. The essentials: as §3
Another series deals with Enterococcus faecalis. The series can be described thus: compound was tested for antibacterial activity against Ent. faecalis I. It is filed as functional. The essentials: as §2
The next series concerns Klebsiella pneumoniae. Kind of series: compound was tested for antibacterial activity against Klebsiella pneumoniae E70. It is filed as functional. The essentials:
as §2

Series [6] has as its target T1, Isoleucine--tRNA ligase (Staphylococcus aureus, UniProt P41972).
T1 sequence (P41972 whole entry): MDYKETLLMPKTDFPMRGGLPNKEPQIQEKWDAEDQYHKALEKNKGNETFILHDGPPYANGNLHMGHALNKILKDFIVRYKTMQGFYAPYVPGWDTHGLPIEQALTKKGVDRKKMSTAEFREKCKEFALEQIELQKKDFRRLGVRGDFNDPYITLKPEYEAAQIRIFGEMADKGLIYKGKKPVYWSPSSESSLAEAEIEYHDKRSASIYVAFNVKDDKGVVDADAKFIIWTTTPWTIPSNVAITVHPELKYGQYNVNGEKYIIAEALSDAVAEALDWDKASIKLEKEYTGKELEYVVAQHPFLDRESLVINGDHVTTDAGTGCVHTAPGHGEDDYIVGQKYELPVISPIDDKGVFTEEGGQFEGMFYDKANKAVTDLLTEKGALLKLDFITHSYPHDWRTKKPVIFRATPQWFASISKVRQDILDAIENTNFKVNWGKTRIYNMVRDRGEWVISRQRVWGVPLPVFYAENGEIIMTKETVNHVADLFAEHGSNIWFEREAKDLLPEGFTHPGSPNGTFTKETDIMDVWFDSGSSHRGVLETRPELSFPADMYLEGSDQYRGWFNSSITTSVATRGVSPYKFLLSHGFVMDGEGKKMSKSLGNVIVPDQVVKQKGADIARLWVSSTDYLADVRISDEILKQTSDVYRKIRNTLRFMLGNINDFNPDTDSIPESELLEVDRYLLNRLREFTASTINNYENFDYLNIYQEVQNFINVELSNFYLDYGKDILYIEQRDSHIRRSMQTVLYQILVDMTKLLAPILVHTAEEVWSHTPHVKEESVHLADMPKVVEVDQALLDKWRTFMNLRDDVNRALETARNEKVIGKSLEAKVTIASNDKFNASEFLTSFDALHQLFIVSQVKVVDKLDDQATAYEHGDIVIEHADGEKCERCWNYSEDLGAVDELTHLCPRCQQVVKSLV
The series can be described thus: Inhibitory activity against isoleucyl-tRNA synthetase (IRS) of Staphylococcus aureus 11481.

Series [7] deals with Staphylococcus aureus. Kind of series: compound was tested for antibacterial activity against Staphylococcus aureus F 89. The format is functional. The essentials: as §2
The subject of series [8] is Staphylococcus aureus. The series can be described thus: Minimum inhibitory concentration against Staphylococcus aureus C 7. The format is functional. The essentials:
as §2

Series [9] concerns Staphylococcus aureus. Kind of series: compound was tested for antibacterial activity against Staphylococcus aureus NCTC 6571. It is filed as functional. The essentials: as §2
The test system of a further series is Streptococcus pyogenes. Kind of series: compound was tested for antibacterial activity against Streptococcus pyogenes CN10. It is filed as functional. The essentials:
as §3

The target in series [10] is T1, Isoleucine--tRNA ligase. Kind of series: Inhibitory activity against isoleucyl-tRNA synthetase (IRS) of Staphylococcus aureus C 7.
The next series has as its system Proteus mirabilis. The series can be described thus: compound was tested for antibacterial activity against Pr. mirabilis C889. The format is functional. The essentials: as §2
For the next series, the system named is Haemophilus influenzae. Kind of series: compound was tested for antibacterial activity against Haemophilus influenzae Q1. The format is functional. The essentials:
as §3

On to `CC1(C)S[C@@H]2[C@H](NC(=O)[C@H](N)c3ccc(O)cc3)C(=O)N2[C@H]1C(=O)O` [AMOXICILLIN], for which the CD50 in the series on Mus musculus [1] stood at 0.24 mg/kg; in the series with Mus musculus [2] it was 0.28 mg/kg. The MIC with Staphylococcus aureus [3] was determined as 0.25 µg/mL (≈ 0.684 µM).

For the compound `C/C(=C\C(=O)OCCCCCCCCC(=O)O)C[C@@H]1OC[C@H](C[C@@H]2O[C@H]2[C@@H](C)[C@H](C)O)[C@@H](O)[C@H]1O` [MUPIROCIN], the MIC in the series on Bacteroides fragilis is above 64 µg/mL; in the series on Streptococcus pneumoniae it was below 0.06 µg/mL; in [4] it was 0.125 µg/mL (≈ 0.25 µM); against Escherichia coli, 0.13 µg/mL (≈ 0.26 µM); against Pseudomonas aeruginosa it was above 64 µg/mL; with Moraxella catarrhalis, 0.5 µg/mL (≈ 0.999 µM). Besides, the MIC in the series with Enterococcus faecalis is 32 µg/mL (≈ 63.9 µM); against Klebsiella pneumoniae it was above 64 µg/mL; with Staphylococcus aureus [7], above 64 µg/mL; in the series on Staphylococcus aureus [8] it was above 2050 µg/mL; against Staphylococcus aureus [9], below 0.06 µg/mL; against Streptococcus pyogenes it was below 0.06 µg/mL. Also, the MIC with Proteus mirabilis is above 64 µg/mL; in the series with Haemophilus influenzae it was below 0.06 µg/mL. In addition, the IC50 (commonly the point on the concentration scale where inhibition reaches its midpoint) in series [5] turned out to be 0.0008 µg/mL (≈ 0.0016 µM). In addition, the pIC50 (in general, −log10 of the IC50, conventionally taken in molar units) was 6.55 at Isoleucine--tRNA ligase [6] and 4.40 against Isoleucine--tRNA ligase [10].
